Source: ChEMBL document CHEMBL1147097, “Trioxaquines are new antimalarial agents active on all erythrocytic forms, including gametocytes” (Antimicrob Agents Chemother, 2007)
Calls of active or inactive are those of the source.

Experiments:
Plasmodium falciparum [1] = experiment: Antimalarial activity against chloroquine-sensitive Plasmodium falciparum F32; assay type: functional, organism-based
Procedure, shortened: (§1)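 Asexual P. falciparum grown in culture at 37°C under 5% CO2 and exposed to drug dilutions for 48 h. Growth inhibition measured by radioactive micromethod. IC50 read graphically from concentration vs % growth inhibition; mean of at least three independent experiments.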

Plasmodium falciparum [2] = experiment: Antimalarial activity against chloroquine-resistant Plasmodium falciparum FcB1; assay type: functional, organism-based; procedure, shortened: as §1
Plasmodium falciparum [3] = experiment: Antimalarial activity against chloroquine-resistant Plasmodium falciparum FcM29; assay type: functional, organism-based; procedure, shortened: as §1
[4] = system: Plasmodium vinckei petteri; experiment: Antimalarial activity against Plasmodium vinckei petteri infected intraperitoneally dosed Swiss Albino mice (Mus musculus); assay type: functional; settings: for ED50 / ED90: Plasmodium vinckei, ip; for ED50: read-out: ED50; for ED90: read-out: ED90
Procedure, shortened: (§2)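 Four-day suppressive test: groups of five female Swiss albino mice infected i.p. on day 0 with 2 × 10^7 parasitized red cells, then dosed once daily for 4 days (i.p., p.o. or s.c.; DMSO vehicle, chloroquine in 0.9% NaCl). Parasitemia read on day 4 vs untreated controls; ED50/ED90 as % growth inhibition; CD50/CD90 = cure (no parasites at 60 days).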

[5] = system: Plasmodium vinckei petteri; experiment: Antimalarial activity against Plasmodium vinckei petteri infected orally dosed Swiss Albino mice (Mus musculus); assay type: functional; settings: for ED50 / ED90: Plasmodium vinckei, po; procedure, shortened: as §2
[6] = system: Plasmodium vinckei petteri; experiment: Antimalarial activity against Plasmodium vinckei petteri infected subcutaneously dosed Swiss Albino mice (Mus musculus); assay type: functional; settings: for ED50 / ED90: Plasmodium vinckei, sc; procedure, shortened: as §2
Mus musculus [7] = experiment: Toxicity against intraperitoneally dosed Swiss mouse; assay type: organism-based; settings: in vivo, ip
Procedure, shortened: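 Acute toxicity: noninfected Swiss mice (two to five per dose) given a single i.p. injection. LD50 is the dose killing 50% of mice within 60 days.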

Mus musculus [8] = experiment: Toxicity against Plasmodium vinckei petteri infected mice (Mus musculus) at 50 mg/kg, perorally after 4 days; assay type: organism-based; parameters: dose 50 mg/kg, route oral; settings: in vivo, po, 96 h
Procedure, shortened: (§3)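 Subacute toxicity: P. vinckei petteri-infected mice dosed on four consecutive days (day 0–3) at 10, 25 or 50 mg/kg/day p.o., i.p. or s.c. Five mice per dose and route.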

Mus musculus [9] = experiment: Toxicity against Plasmodium vinckei petteri infected mice (Mus musculus) at 25 mg/kg, intraperitoneally after 4 days; assay type: organism-based; parameters: dose 25 mg/kg, route intraperitoneal; settings: in vivo, ip, 96 h; procedure, shortened: as §3
Mus musculus [10] = experiment: Toxicity against Swiss mouse at 100 mg/kg, po after 4 days; assay type: organism-based; parameters: dose 100 mg/kg, route oral; settings: in vivo, 96 h
Procedure, shortened: (§4)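 Healthy Swiss mice given 100, 200 or 400 mg/kg/day p.o. by gavage for four consecutive days; two to four mice per dose, two experiments. One mouse killed per dose on days 5, 30 and 60. Organs examined against NaCl- or DMSO-treated controls, with H&E sections of stomach.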

Mus musculus [11] = experiment: Toxicity against Swiss mouse at 200 mg/kg, po after 4 days; assay type: organism-based; parameters: dose 200 mg/kg, route oral; settings: in vivo, 96 h; procedure, shortened: as §4
Mus musculus [12] = experiment: Toxicity against Swiss mouse at 400 mg/kg, po after 4 days; assay type: organism-based; parameters: dose 400 mg/kg, route oral; settings: in vivo, 96 h; procedure, shortened: as §4
Plasmodium falciparum [13] = experiment: Antimalarial activity against chloroquine-resistant Plasmodium falciparum W2 gametocytes (stage 2 & 3); assay type: functional, organism-based
Procedure, shortened: (§5)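 W2 gametocyte cultures treated with 50 mM N-acetyl-D-glucosamine for 3 or 5 days to remove asexual forms. Young (7-day) or old (13-day) cultures exposed to drug dilutions for 48 h. Giemsa thin films made and gametocytes counted per 6,000–10,000 erythrocytes. Mean of three independent experiments.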

Plasmodium falciparum [14] = experiment: Antimalarial activity against chloroquine-resistant Plasmodium falciparum W2 gametocytes (stage 4 & 5); assay type: functional, organism-based; procedure, shortened: as §5
Plasmodium falciparum [15] = experiment: Antimalarial activity against chloroquine-resistant Plasmodium falciparum W2 asexual […]; assay type: functional, organism-based
[16] = system: Plasmodium vinckei petteri; experiment: Antimalarial activity against Plasmodium vinckei petteri infected mice (Mus musculus) at 13 mg/kg/day, peroral administered 4 days after infection for 4 days; assay type: functional, organism-based
Procedure, shortened: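 Established-infection test: mice infected with 10^6 P. vinckei petteri on day 0 and left untreated until day 4. Then dosed p.o. by gavage once daily in DMSO for 4 days (days 4–7). Thin blood smears taken daily before and after treatment, with follow-up for recrudescence to 60 days.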

[17] = Ratio of LD50 for Swiss mice (Mus musculus) to ED50 for Plasmodium vinckei petteri infected mice (Mus musculus); assay type: functional
Procedure, shortened: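 Therapeutic index: LD50 (healthy Swiss mice, observed 60 days) divided by ED50 from the 4-day P. vinckei petteri suppressive test.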

Mus musculus [18] = experiment: Mortality rate in Plasmodium vinckei petteri infected mice (Mus musculus) at 50 mg/kg, subcutaneously; assay type: functional, organism-based; parameters: dose 50 mg/kg; procedure, shortened: as §3
[19] = Ratio of IC50 for HCT cells to IC50 for Plasmodium falciparum; assay type: functional
Plasmodium falciparum [20] = experiment: Antimalarial activity against chloroquine-sensitive Plasmodium falciparum Nigeria; assay type: functional, organism-based, Nigerian; procedure, shortened: as §1
[21] = Cytotoxicity against human HCT cells assessed as [3H]thymidine incorporation; assay type: cell-based
Procedure, shortened: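 HCT human colorectal tumour cells grown with 10% fetal calf serum and harvested with 0.05% trypsin-EDTA. Plated at 15 × 10^3 cells/well with drug dilutions.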

[22] = system: Plasmodium yoelii nigeriensis; experiment: Antimalarial activity against Plasmodium yoelii nigeriensis infected mice (Mus musculus) by oral dose; assay type: functional
Procedure, shortened: (§6)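 Four-day suppressive test with P. yoelii nigeriensis: infected mice given drug once daily for four consecutive days p.o. or s.c. (DMSO vehicle, chloroquine in 0.9% NaCl). Parasitemia compared with untreated controls. Cure was defined as no parasites detected after 60 days, with CD50 taken as the dose curing 50% of mice.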

[23] = system: Plasmodium yoelii nigeriensis; experiment: Antimalarial activity against Plasmodium yoelii nigeriensis infected subcutaneously dosed mice (Mus musculus); assay type: functional; procedure, shortened: as §6
Plasmodium falciparum [24] = experiment: Growth inhibition after 6 hrs in chloroquine-resistant Plasmodium falciparum FcB1; assay type: functional, organism-based; settings: FcB1, 6 h
Procedure, shortened: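 Plasmion-synchronized FcB1 parasites plated at ring stage and exposed to drug during successive 6-h windows of the erythrocytic cycle (one plate per period). Artemisinin tested at 7, 14, 28 nM; chloroquine at 120, 163, 232 nM; trioxaquine at 11.5, 23, 46 nM. Dilutions prepared daily.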

## CC(C)C1=C[C@H]2OC3(CCC(NCCNc4ccnc5cc(Cl)ccc45)CC3)OO[C@@]2(C)CC1.O=[N+]([O-])O (stereo partly specified)
Plasmodium falciparum [1]
  IC50: 25 nM
Plasmodium falciparum [2]
  IC50: 21 nM
Plasmodium falciparum [3]
  IC50: 16 nM
[4]
  CD50: 3 mg/kg/day
  CD90: 9 mg/kg/day
  ED50: 0.7 mg/kg/day
  ED90: 8 mg/kg/day
[5]
  CD50: 24 mg/kg/day
  CD90: 46 mg/kg/day
  ED50: 16 mg/kg/day
  ED90: 34 mg/kg/day
[6]
  CD50: 3 mg/kg/day
  CD90: 8 mg/kg/day
  ED50: 2 mg/kg/day
  ED90: 6 mg/kg/day
Mus musculus [7]
  LD50: 70 mg/kg/day
Mus musculus [8]
  Activity: Non-toxic
Mus musculus [9]
  Activity: Non-toxic

## CC(C)C1=C[C@H]2OC3(CCC(NCCNc4ccnc5cc(Cl)ccc45)CC3)OO[C@@]2(C)CC1 (stereo partly specified) [listing 1 of 2 here]
[4]
  CD50: 5 mg/kg/day
  CD90: 8 mg/kg/day
  ED50: 0.7 mg/kg/day
  ED90: 8 mg/kg/day
[5]
  CD50: 12 mg/kg/day
  CD90: 24 mg/kg/day
  ED50: 4 mg/kg/day
  ED90: 9 mg/kg/day
[6]
  CD50: 5 mg/kg/day
  CD90: 8 mg/kg/day
  ED50: 1.5 mg/kg/day
  ED90: 9 mg/kg/day
Mus musculus [10]
  Activity: Non-toxic
Mus musculus [11]
  Activity: Non-toxic
Mus musculus [12]
  Activity: Non-toxic

## COc1cc(NC(C)CCCNC2CCC3(CC2)OO[C@@]2(C)CCC(C(C)C)=C[C@H]2O3)c2ncccc2c1 (stereo partly specified)
Plasmodium falciparum [13]
  IC50: 57 nM
Plasmodium falciparum [14]
  IC50: 46 nM
Plasmodium falciparum [15]
  IC50: 43 nM

## CO[C@H]1O[C@@H]2O[C@@]3(C)CC[C@H]4[C@H](C)CC[C@@H]([C@H]1C)[C@@]24OO3
[4]
  ED50: 0.3 mg/kg/day
  ED90: 0.7 mg/kg/day

## CC(C)C1=C[C@H]2OC3(CCC(NCCNc4ccnc5cc(Cl)ccc45)CC3)OO[C@@]2(C)CC1 (stereo partly specified) [listing 2 of 2 here]
[16]
  Activity: Active
[17]
  Ratio LD50/ED50: 100
Mus musculus [18]
  Activity: inactive

## CC(C)C1=C[C@H]2OC3(CCC(NCCNc4ccnc5cc(Cl)ccc45)CC3)OO[C@@]2(C)CC1 (stereo in doubt; form 1)
Plasmodium falciparum [2]
  IC50: 49 nM
Plasmodium falciparum [3]
  IC50: 29 nM

## CC(C)C1=C[C@H]2OC3(CCC(NCCNc4ccnc5cc(Cl)ccc45)CC3)OO[C@@]2(C)CC1 (stereo in doubt; form 2)
Plasmodium falciparum [2]
  IC50: 48 nM
Plasmodium falciparum [3]
  IC50: 32 nM

## CC(C)C1=C[C@H]2OC3(CCC(NCCNc4ccnc5cc(Cl)ccc45)CC3)OO[C@@]2(C)CC1 (stereo in doubt; form 3)
Plasmodium falciparum [2]
  IC50: 47 nM
Plasmodium falciparum [3]
  IC50: 23 nM

## CC(C)C1=C[C@H]2OC3(CCC(NCCNc4ccnc5cc(Cl)ccc45)CC3)OO[C@@]2(C)CC1 (stereo in doubt; form 4)
Plasmodium falciparum [2]
  IC50: 43 nM
Plasmodium falciparum [3]
  IC50: 19 nM

## CC(C)C1=C[C@H]2OC3(CCC(NCCNc4ccnc5cc(Cl)ccc45)CC3)OO[C@@]2(C)CC1.O=C(O)CC(O)(CC(=O)O)C(=O)O (stereo in doubt; form 5)
[19]
  Ratio IC50: 130
Plasmodium falciparum [20]
  IC50: 23 nM
Plasmodium falciparum [2]
  IC50: 5 nM
[21]
  IC50: 3000 nM
[4]
  CD50: 12 mg/kg/day
  CD90: >20 mg/kg/day
[5]
  CD50: >25 mg/kg/day
  CD90: >25 mg/kg/day
  ED50: 17 mg/kg/day
  ED90: 23 mg/kg/day
[6]
  CD50: >10 mg/kg/day
  CD90: >10 mg/kg/day
  ED50: 2.8 mg/kg/day
  ED90: 8 mg/kg/day
[22]
  CD50: 22 mg/kg/day
  CD90: 24 mg/kg/day
[22]; Plasmodium yoelii, po
  ED50: 15 mg/kg/day
  ED90: 23 mg/kg/day
[23]
  CD50: 3 mg/kg/day
  CD90: 12 mg/kg/day
[23]; Plasmodium yoelii, sc
  ED50: 2 mg/kg/day
  ED90: 5 mg/kg/day
Plasmodium falciparum [13]
  IC50: 69 nM
Plasmodium falciparum [14]
  IC50: 67 nM
Plasmodium falciparum [15]
  IC50: 28 nM
Mus musculus [7]
  LD50: 70 mg/kg/day
Plasmodium falciparum [24]
  IC50: 18 nM
